According to ChEMBL document CHEMBL1154352, “Toll-like receptor 7 selective synthetic oligoribonucleotide agonists: synthesis and structure-activity relationship studies” (J Med Chem, 2009):
Calls of active or inactive are those of the source. The rule behind the calls is not given here.

What was measured:
[1] = target: T1, Toll-like receptor 7 (Homo sapiens) (UniProt Q9NYK1); test: Activation of human TLR7 expressed in HEK293XL assessed as induction of NF-kappaB activity by reporter gene assay
T1 sequence (whole entry): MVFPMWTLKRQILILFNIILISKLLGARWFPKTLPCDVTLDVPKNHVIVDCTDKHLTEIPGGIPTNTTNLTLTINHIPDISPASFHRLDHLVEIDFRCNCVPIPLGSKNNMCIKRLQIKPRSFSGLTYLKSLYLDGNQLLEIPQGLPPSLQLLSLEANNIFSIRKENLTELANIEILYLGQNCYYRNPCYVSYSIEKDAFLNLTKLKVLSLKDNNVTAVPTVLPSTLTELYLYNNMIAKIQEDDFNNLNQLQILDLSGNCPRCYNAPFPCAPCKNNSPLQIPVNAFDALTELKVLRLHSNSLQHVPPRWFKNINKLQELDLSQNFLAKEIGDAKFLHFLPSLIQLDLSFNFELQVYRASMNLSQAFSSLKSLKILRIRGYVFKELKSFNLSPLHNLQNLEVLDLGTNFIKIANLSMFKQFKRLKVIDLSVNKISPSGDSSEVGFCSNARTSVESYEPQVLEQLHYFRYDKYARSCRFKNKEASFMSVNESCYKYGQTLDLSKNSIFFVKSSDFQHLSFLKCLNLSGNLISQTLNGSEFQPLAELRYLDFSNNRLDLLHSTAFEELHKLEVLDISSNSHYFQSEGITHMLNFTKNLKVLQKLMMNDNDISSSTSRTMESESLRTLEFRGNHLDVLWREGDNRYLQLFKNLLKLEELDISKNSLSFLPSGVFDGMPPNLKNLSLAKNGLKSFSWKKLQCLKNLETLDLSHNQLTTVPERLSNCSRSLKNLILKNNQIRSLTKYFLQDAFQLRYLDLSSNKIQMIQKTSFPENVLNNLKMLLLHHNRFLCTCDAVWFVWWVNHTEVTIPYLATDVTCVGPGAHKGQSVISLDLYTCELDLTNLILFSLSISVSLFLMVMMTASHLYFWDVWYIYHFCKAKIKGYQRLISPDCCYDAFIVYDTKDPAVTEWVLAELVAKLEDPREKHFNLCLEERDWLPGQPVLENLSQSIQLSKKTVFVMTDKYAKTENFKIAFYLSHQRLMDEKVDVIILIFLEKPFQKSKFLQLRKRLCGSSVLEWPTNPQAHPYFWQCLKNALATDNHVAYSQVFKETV
Procedure, shortened: (§1)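 HEK293 cells stably expressing human TLR7 or TLR8, transiently transfected with SEAP reporter plasmid; medium replaced, SIMRA compounds added, 18 h incubation. Supernatant SEAP measured by QuantiBlue; expressed as fold increase in NF-κB activity over PBS control. Tabulated data at 50 μg/mL, representative of three independent experiments.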

[2] = target: T2, Toll-like receptor 8 (Homo sapiens) (UniProt Q9NR97); test: Activation of human TLR8 expressed in HEK293XL assessed as induction of NF-kappaB activity by reporter gene assay; procedure, shortened: as §1
T2 sequence (whole entry): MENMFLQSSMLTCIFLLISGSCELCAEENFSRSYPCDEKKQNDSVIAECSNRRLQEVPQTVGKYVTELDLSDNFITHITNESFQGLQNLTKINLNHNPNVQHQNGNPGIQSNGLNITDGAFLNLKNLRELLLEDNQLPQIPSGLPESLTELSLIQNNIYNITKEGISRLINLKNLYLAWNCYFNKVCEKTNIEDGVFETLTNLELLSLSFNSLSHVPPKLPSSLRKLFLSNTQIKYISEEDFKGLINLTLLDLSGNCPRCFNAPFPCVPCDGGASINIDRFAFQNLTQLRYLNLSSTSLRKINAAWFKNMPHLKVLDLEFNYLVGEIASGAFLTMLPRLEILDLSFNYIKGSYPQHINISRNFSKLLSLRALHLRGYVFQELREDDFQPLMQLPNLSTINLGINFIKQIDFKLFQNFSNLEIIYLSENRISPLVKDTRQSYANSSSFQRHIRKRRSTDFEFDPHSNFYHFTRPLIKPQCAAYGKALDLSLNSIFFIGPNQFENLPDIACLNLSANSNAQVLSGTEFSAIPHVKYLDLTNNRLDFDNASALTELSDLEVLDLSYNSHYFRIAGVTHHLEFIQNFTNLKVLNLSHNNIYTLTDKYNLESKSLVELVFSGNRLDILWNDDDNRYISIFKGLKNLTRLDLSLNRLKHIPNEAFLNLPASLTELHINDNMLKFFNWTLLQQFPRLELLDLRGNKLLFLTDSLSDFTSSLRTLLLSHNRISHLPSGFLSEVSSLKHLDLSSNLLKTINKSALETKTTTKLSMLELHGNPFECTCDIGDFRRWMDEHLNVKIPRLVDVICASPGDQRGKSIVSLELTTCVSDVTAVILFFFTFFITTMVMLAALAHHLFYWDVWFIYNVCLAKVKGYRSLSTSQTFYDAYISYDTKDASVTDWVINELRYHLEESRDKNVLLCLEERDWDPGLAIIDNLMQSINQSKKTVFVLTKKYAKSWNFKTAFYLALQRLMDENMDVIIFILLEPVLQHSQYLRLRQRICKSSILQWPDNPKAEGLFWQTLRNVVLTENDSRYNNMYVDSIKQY

| Activity [1] | Activity [2] | Compound |
| --- | --- | --- |
| Active | Active | Nc1ccn([C@@H]2O[C@H](COP(=O)(S)O[C@H]3[C@@H](O)[C@H](n4cnc5c(N)ncnc54)O[C@@H]3CO)[C@@H](OP(=O)(S)OC[C@H]3O[C@@H](n4ccc(=O)[nH]c4=O)[C@H](O)[C@@H]3OP(=O)(S)OC[C@H]3O[C@@H](n4ccc(=O)[nH]c4=O)[C@H](O)[C@@H]3OP(=O)(S)OC[C@H]3O[C@@H](n4ccc5c(=O)[nH]c(N)nc54)[C@H](O)[C@@H]3OP(=O)(S)OC[C@H]3O[C@@H](n4cnc5c(N)ncnc54)[C@H](O)[C@@H]3OP(=O)(S)OC[C@H]3O[C@@H](n4ccc(N)nc4=O)[C@H](O)[C@@H]3OP(=O)(S)OC[C@H]3O[C@@H](n4ccc5c(=O)[nH]c(N)nc54)[C@H](O)[C@@H]3OP(=O)(S)OC[C@H]3O[C@@H](n4cnc5c(N)ncnc54)[C@H](O)[C@@H]3OP(=O)(S)OC[C@H]3O[C@@H](n4ccc(=O)[nH]c4=O)[C@H](O)[C@@H]3OP(=O)(S)OC[C@H]3O[C@@H](n4ccc(=O)[nH]c4=O)[C@H](O)[C@@H]3OP(=O)(S)OCC(O)COP(=O)(S)O[C@H]3[C@@H](O)[C@H](n4ccc(=O)[nH]c4=O)O[C@@H]3COP(=O)(S)O[C@H]3[C@@H](O)[C@H](n4ccc(=O)[nH]c4=O)O[C@@H]3COP(=O)(S)O[C@H]3[C@@H](O)[C@H](n4cnc5c(N)ncnc54)O[C@@H]3COP(=O)(S)O[C@H]3[C@@H](O)[C@H](n4ccc5c(=O)[nH]c(N)nc54)O[C@@H]3COP(=O)(S)O[C@H]3[C@@H](O)[C@H](n4ccc(N)nc4=O)O[C@@H]3COP(=O)(S)O[C@H]3[C@@H](O)[C@H](n4cnc5c(N)ncnc54)O[C@@H]3COP(=O)(S)O[C@H]3[C@@H](O)[C@H](n4ccc5c(=O)[nH]c(N)nc54)O[C@@H]3COP(=O)(S)O[C@H]3[C@@H](O)[C@H](n4ccc(=O)[nH]c4=O)O[C@@H]3COP(=O)(S)O[C@H]3[C@@H](O)[C@H](n4ccc(=O)[nH]c4=O)O[C@@H]3COP(=O)(S)O[C@H]3[C@@H](O)[C@H](n4ccc(N)nc4=O)O[C@@H]3COP(=O)(S)O[C@H]3[C@@H](O)[C@H](n4cnc5c(N)ncnc54)O[C@@H]3CO)[C@H]2O)c(=O)n1 (some centres undefined) |
| Active | Active | Nc1ccn([C@@H]2O[C@H](COP(=O)(S)O[C@H]3[C@@H](O)[C@H](n4cnc5c(N)ncnc54)O[C@@H]3CO)[C@@H](OP(=O)(S)OC[C@H]3O[C@@H](n4ccc(=O)[nH]c4=O)[C@H](O)[C@@H]3OP(=O)(S)OC[C@H]3O[C@@H](n4ccc(=O)[nH]c4=O)[C@H](O)[C@@H]3OP(=O)(S)OC[C@H]3O[C@@H](n4ccc5c(=O)[nH]c(N)nc54)[C@H](O)[C@@H]3OP(=O)(S)OC[C@H]3O[C@@H](n4cnc5c(N)ncnc54)[C@H](O)[C@@H]3OP(=O)(S)OC[C@H]3O[C@@H](n4cnc5c(N)ncnc54)[C@H](O)[C@@H]3OP(=O)(S)OC[C@H]3O[C@@H](n4ccc5c(=O)[nH]c(N)nc54)[C@H](O)[C@@H]3OP(=O)(S)OC[C@H]3O[C@@H](n4ccc(N)nc4=O)[C@H](O)[C@@H]3OP(=O)(S)OC[C@H]3O[C@@H](n4ccc(=O)[nH]c4=O)[C@H](O)[C@@H]3OP(=O)(S)OC[C@H]3O[C@@H](n4ccc(=O)[nH]c4=O)[C@H](O)[C@@H]3OP(=O)(S)OCC(O)COP(=O)(S)O[C@H]3[C@@H](O)[C@H](n4ccc(=O)[nH]c4=O)O[C@@H]3COP(=O)(S)O[C@H]3[C@@H](O)[C@H](n4ccc(=O)[nH]c4=O)O[C@@H]3COP(=O)(S)O[C@H]3[C@@H](O)[C@H](n4ccc(N)nc4=O)O[C@@H]3COP(=O)(S)O[C@H]3[C@@H](O)[C@H](n4ccc5c(=O)[nH]c(N)nc54)O[C@@H]3COP(=O)(S)O[C@H]3[C@@H](O)[C@H](n4cnc5c(N)ncnc54)O[C@@H]3COP(=O)(S)O[C@H]3[C@@H](O)[C@H](n4cnc5c(N)ncnc54)O[C@@H]3COP(=O)(S)O[C@H]3[C@@H](O)[C@H](n4ccc5c(=O)[nH]c(N)nc54)O[C@@H]3COP(=O)(S)O[C@H]3[C@@H](O)[C@H](n4ccc(=O)[nH]c4=O)O[C@@H]3COP(=O)(S)O[C@H]3[C@@H](O)[C@H](n4ccc(=O)[nH]c4=O)O[C@@H]3COP(=O)(S)O[C@H]3[C@@H](O)[C@H](n4ccc(N)nc4=O)O[C@@H]3COP(=O)(S)O[C@H]3[C@@H](O)[C@H](n4cnc5c(N)ncnc54)O[C@@H]3CO)[C@H]2O)c(=O)n1 (some centres undefined) |
